Experiments:
Glucocorticoid receptor [1] = biological target: T1, Glucocorticoid receptor (Homo sapiens, UniProt P04150); test: Displacement of GS-red from glucocorticoid receptor by fluorescence polarization assay
T1 sequence (P04150 whole entry): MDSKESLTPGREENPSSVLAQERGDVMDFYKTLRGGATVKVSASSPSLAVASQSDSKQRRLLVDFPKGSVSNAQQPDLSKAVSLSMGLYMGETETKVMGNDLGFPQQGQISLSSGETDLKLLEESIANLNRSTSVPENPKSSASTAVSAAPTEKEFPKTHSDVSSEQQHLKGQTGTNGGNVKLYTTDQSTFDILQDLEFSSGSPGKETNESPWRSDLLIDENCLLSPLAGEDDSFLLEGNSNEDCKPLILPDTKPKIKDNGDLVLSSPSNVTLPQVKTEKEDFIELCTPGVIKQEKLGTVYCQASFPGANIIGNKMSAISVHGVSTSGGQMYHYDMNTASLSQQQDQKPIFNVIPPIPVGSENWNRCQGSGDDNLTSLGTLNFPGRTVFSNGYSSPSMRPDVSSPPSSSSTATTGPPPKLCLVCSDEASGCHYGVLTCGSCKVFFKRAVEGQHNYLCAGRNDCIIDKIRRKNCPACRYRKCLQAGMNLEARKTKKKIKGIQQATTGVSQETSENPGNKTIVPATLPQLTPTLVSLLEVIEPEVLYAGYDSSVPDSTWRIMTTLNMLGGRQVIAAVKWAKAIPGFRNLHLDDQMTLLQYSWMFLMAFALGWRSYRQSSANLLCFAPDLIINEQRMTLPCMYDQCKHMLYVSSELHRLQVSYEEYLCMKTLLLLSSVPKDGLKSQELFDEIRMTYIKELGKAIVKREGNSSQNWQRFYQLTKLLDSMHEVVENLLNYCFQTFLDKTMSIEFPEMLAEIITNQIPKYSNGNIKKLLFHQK

Glucocorticoid receptor [2] = biological target: T1, Glucocorticoid receptor; test: Transrepression activity at glucocorticoid receptor alpha in phorbol myristate acetate-stimulated human A549 cells assessed as inhibition of AP1 response element by luciferase reporter gene assay; assay type: cell-based
Glucocorticoid receptor [3] = biological target: T1, Glucocorticoid receptor; test: Transrepression activity at glucocorticoid receptor alpha in IL-1beta-stimulated human A549 cells assessed as inhibition of NFkappaB-dependent E-selectin transcription by luciferase reporter gene assay; assay type: cell-based
Glucocorticoid receptor [4] = biological target: T1, Glucocorticoid receptor; test: Transactivation activity at GR-alpha in human NP1 Hela cells assessed as induction of GAL4-DBD after 20 hrs by luciferase reporter gene assay; assay type: cell-based
Glucocorticoid receptor [5] = biological target: T1, Glucocorticoid receptor; test: Transactivation activity at glucocorticoid receptor alpha human 13D3/Huh7 cells assessed as induction of TAT activity after 4 hrs by spectrophotometry; assay type: cell-based, Huh-7
Glucocorticoid receptor [6] = biological target: T1, Glucocorticoid receptor; test: Transactivation activity at GR-alpha in human NP1 Hela cells assessed as inhibition of GAL4-DBD after 20 hrs by luciferase reporter gene assay; assay type: cell-based
Blood [7] = test: Antiinflammatory activity in human whole blood assessed as inhibition of LPS-induced TNFalpha production after overnight incubation by ELISA; assay type: functional, tissue-based
Outline: (§1)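 Whole blood from two donors per experiment was collected into ACD-A. Compounds were added and the blood was incubated about 20 h at 37 °C under 5% CO2. Blood was then stimulated for 5 h with LPS (final 100 ng/mL, for TNFα) or IL-1β (final 10 ng/mL, for IL-8). Plasma TNFα or IL-8 was measured by ELISA. Efficacy was expressed as % of dexamethasone, and values are means of at least two experiments.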

Blood [8] = test: Antiinflammatory activity in human whole blood assessed as inhibition of IL-1beta-induced IL-8 production after overnight incubation by ELISA; assay type: functional, tissue-based; outline: as §1
Blood [9] = test: Antiinflammatory activity in human whole blood assessed as inhibition of LPS-induced TNFalpha production after overnight incubation by ELISA relative to Dexamethasone; assay type: functional; outline: as §1

Compound	Ki (Glucocorticoid receptor [1])	EC50 (Glucocorticoid receptor [2])	EC50 (Glucocorticoid receptor [3])	EC50 (Glucocorticoid receptor [4])	EC50 (Glucocorticoid receptor [5])	EC50 (Glucocorticoid receptor [6])	EC50 (Blood [7])	EC50 (Blood [8])	Imax (Blood [9])
CC(C)(C(=O)Nc1nncs1)[C@H]1c2ccccc2Oc2nc(-c3ccc(C(=O)N4CCCCC4)cc3)ccc21	1.3 nM	15.7 nM	28.6 nM	273 nM	> 5000 nM	167 nM			
CN(C)C(=O)c1ccc(-c2ccc3c(c2)Oc2ccccc2C3C(C)(C)C(=O)Nc2nncs2)cc1 (racemic)	8.6 nM	77.9 nM	74.9 nM	> 10000 nM	> 5000 nM	610 nM			
CC(C)(C(=O)Nc1nncs1)[C@H]1c2ccccc2Oc2nc(-c3ccc(C(=O)N4CCOCC4)cc3)ccc21	2.6 nM	12.4 nM	6.3 nM	39.2 nM		28.6 nM			
CC(=O)c1ccc(-c2ccc3c(n2)Oc2ccccc2[C@@H]3C(C)(C)C(=O)Nc2nncs2)cc1	2.9 nM	6.2 nM	10.2 nM	75.4 nM	1100 nM	31 nM			
Cc1ccc(-c2ccc3c(n2)Oc2ccccc2[C@@H]3C(C)(C)C(=O)Nc2nncs2)cc1	2.5 nM	46.8 nM	26.6 nM	2210 nM	> 5000 nM	260 nM			
CCc1ccc(-c2ccc3c(n2)Oc2ccccc2[C@H]3C(C)(C)C(=O)Nc2nncs2)cc1	1 nM	17.7 nM	8.3 nM	108 nM	732 nM	27 nM			
Cc1cccc(-c2ccc3c(n2)Oc2ccccc2[C@@H]3C(C)(C)C(=O)Nc2nncs2)c1	24 nM	654 nM	> 5000 nM	> 10000 nM	> 5000 nM	1560 nM			
CN(C)C(=O)c1ccc(-c2ccc3c(c2)Oc2ccccc2C3C(C)(C)C(=O)Nc2nncs2)nc1 (racemic)	4.1 nM	58 nM		382 nM	> 5000 nM	162 nM			
COc1ccc(-c2ccc3c(n2)Oc2ccccc2[C@H]3C(C)(C)C(=O)Nc2nncs2)cc1	49.5 nM	> 10000 nM	355 nM	> 10000 nM	> 5000 nM	4360 nM			
COc1ccc(-c2ccc3c(n2)Oc2ccccc2[C@@H]3C(C)(C)C(=O)Nc2nncs2)cc1	1.2 nM	28.3 nM	21.3 nM	> 10000 nM	> 5000 nM	105 nM			
Cc1ccccc1-c1ccc2c(n1)Oc1ccccc1[C@@H]2C(C)(C)C(=O)Nc1nncs1	10.5 nM	122 nM	> 5000 nM	> 10000 nM	> 5000 nM	1560 nM			
CN(C)C(=O)c1cnc(-c2ccc3c(c2)Oc2ccccc2C3C(C)(C)C(=O)Nc2nncs2)nc1 (racemic)	4.2 nM	183 nM		596 nM		592 nM			
CCS(=O)(=O)c1ccc(-c2ccc3c(n2)Oc2ccccc2[C@@H]3C(C)(C)C(=O)Nc2nncs2)cc1	4 nM	28.6 nM	22.8 nM	206 nM	> 5000 nM	196 nM			
CN(C)c1ccc(-c2ccc3c(n2)Oc2ccccc2[C@@H]3C(C)(C)C(=O)Nc2nncs2)cc1	3.8 nM	13.6 nM	20 nM	926 nM		242 nM			
CC(C)(C(=O)Nc1nncs1)[C@H]1c2ccccc2Oc2nc(-c3ccccc3)ccc21		> 1500 nM		> 10000 nM	> 5000 nM	187 nM			
CC(C)(C(=O)Nc1nncs1)C1c2ccccc2Oc2ncccc21 (racemic)	412 nM								
CCN(C)C(=O)c1ccc(-c2ccc3c(n2)Oc2ccccc2[C@H]3C(C)(C)C(=O)Nc2nncs2)cc1Cl	15.7 nM	124 nM	64.9 nM	702 nM	2400 nM	721 nM			
CN(C)C(=O)c1ccc(-c2ccc3c(n2)Oc2ccccc2[C@H]3C(C)(C)C(=O)Nc2nncs2)cc1		> 10000 nM		> 10000 nM	> 5000 nM	1740 nM			
C[C@@H]1C[C@H]2[C@@H]3CCC4=CC(=O)C=C[C@]4(C)[C@@]3(F)[C@@H](O)C[C@]2(C)[C@@]1(O)C(=O)CO [DEXAMETHASONE]							6.9 nM	5.1 nM	
CCN(C)C(=O)c1ccc(-c2ccc3c(n2)Oc2ccccc2[C@H]3C(C)(C)C(=O)Nc2nncs2)cc1	0.67 nM	17.4 nM	7.8 nM	32.4 nM	740 nM	36.7 nM	78.5 nM		100%
CNC(=O)c1ccc(-c2ccc3c(n2)Oc2ccccc2[C@@H]3C(C)(C)C(=O)Nc2nncs2)cc1	9.17 nM	167 nM	216 nM	> 10000 nM	> 5000 nM	806 nM			
CC(C)(C(=O)Nc1nncs1)[C@H]1c2ccccc2Oc2nc(-c3ccc(C(N)=O)cc3)ccc21		> 10000 nM		> 10000 nM	> 5000 nM	202 nM			
CC(C)(C(=O)Nc1nncs1)[C@@H]1c2ccccc2Oc2nc(-c3ccc(O)cc3)ccc21	5.7 nM	90.8 nM	108 nM	> 10000 nM		201 nM			
CC(=O)c1ccc(-c2ccc3c(n2)Oc2ccccc2[C@@H]3C(C)(C)C(=O)Nc2nncs2)cc1F	6 nM	42 nM		> 10000 nM	> 5000 nM	134 nM			
CC(C)(C(=O)Nc1nncs1)[C@H]1c2ccccc2Oc2nc(-c3ccc(C(=O)O)cc3)ccc21	15.4 nM	544 nM	1090 nM	> 10000 nM		> 5000 nM			
